As a reminder, the IC50 is the concentration that gives 50% inhibition.

≈ marks a conversion by molar mass, not a printed value.

Assay [1] deals with E. coli topoisomerase IV (Escherichia coli, UniProt P0AFI2+P20083). Put plainly: E. coli topoisomerase IV decatenation assay. In kind it is biochemical.
In assay [2] the test system is S. aureus Newman. The experiment in a line: Selection of spontaneous mutants. In kind it is cell-based, Staphylococcus aureus. Conditions: concentrations between 1× and 4× MIC.
Assay [3] has as its system S. aureus Newman. The experiment in a line: Membrane potential, DiOC2. In kind it is cell-based, Staphylococcus aureus. The settings on record: DiOC2(3); up to 4× MIC. Summed up:
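Flow cytometry with the membrane-potential probe DiOC2(3) on S. aureus Newman grown in Mueller–Hinton II to OD600nm ≈ 0.3 and exposed to test compound. CCCP served as positive control and vancomycin as negative control. Three biological replicates were run.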

The subject of assay [4] is S. aureus Newman. The experiment in a line: Time kill experiments. The settings on record: for type of killing (bactericidal / bacteriostatic): time kill, up to 24 h. In kind it is cell-based, Staphylococcus aureus.
The subject of assay [5] is S. aureus Newman. Put plainly: Macromolecular synthesis. In kind it is cell-based, Staphylococcus aureus. Conditions: 4× MIC.
In assay [6] the target is T1, E. coli topoisomerase I (Escherichia coli, UniProt P06612).
T1 sequence (P06612 1-865): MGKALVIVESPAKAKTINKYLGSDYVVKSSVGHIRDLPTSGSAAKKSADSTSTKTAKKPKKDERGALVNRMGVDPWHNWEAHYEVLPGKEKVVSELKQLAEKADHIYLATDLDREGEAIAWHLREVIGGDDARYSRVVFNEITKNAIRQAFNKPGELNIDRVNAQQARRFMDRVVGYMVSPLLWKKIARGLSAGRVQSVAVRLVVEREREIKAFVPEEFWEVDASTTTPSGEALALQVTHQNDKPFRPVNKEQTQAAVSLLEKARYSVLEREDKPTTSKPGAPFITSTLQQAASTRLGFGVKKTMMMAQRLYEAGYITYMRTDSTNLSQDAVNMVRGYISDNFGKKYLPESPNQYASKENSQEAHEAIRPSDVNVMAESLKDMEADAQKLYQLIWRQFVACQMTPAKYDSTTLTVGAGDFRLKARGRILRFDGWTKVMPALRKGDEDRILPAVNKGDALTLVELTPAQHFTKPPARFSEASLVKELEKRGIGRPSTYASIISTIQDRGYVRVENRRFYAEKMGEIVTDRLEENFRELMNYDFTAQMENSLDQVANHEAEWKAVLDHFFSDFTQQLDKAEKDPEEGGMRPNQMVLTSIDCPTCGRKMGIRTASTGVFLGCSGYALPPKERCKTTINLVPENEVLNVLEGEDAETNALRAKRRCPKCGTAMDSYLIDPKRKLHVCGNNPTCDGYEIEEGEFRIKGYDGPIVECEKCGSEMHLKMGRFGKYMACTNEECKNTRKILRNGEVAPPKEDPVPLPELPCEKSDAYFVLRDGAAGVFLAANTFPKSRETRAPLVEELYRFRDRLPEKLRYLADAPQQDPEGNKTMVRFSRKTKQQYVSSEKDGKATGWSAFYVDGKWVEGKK
Put plainly: Relaxation activity of E. coli topoisomerase I. The format is biochemical.

Assay [7] deals with S. aureus Newman. Put plainly: microbe, parasite or virus in culture. The format is cell-based. The settings on record: Staphylococcus aureus, read-out: MIC against S. aureus Newman.
Assay [8] relates to Gram-positive bacteria tested (E. faecalis, MSSA, and MRSA). Put plainly: MIC range over the Gram-positive bacteria tested. In kind it is cell-based, Enterococcus faecalis, Staphylococcus aureus. Conditions: range over E. faecalis and S. aureus (MSSA, MRSA) strains.
The target of assay [9] is Mycobacterium tuberculosis MurE ligase. Conditions: read-out: MurE ligase IC50; ATP-dependent MurE ligase; cited from earlier work.
The subject of assay [10] is multidrug-resistant (MDR) strains of clinically relevant Staphylococcus aureus. Conditions: natural olympicin A; cited from earlier work.
Assay [11] relates to M. tuberculosis (H37Rv). The experiment in a line: MIC, microbroth dilution, M. tuberculosis. Conditions: Mycobacterium tuberculosis, read-out: MIC M. tuberculosis (H37Rv). The format is cell-based. Background: Broth dilution looks for growth in wells or tubes with falling amounts of substance.
Assay [12] deals with Clostridium difficile. The settings on record: synthetic olympicin A; cited from earlier work.
For assay [13], the system named is E. faecalis (ATCC 33186). Put plainly: microbe, parasite or virus in culture. The format is cell-based. The settings on record: Enterococcus faecalis, ATCC33186, read-out: MIC E. faecalis (ATCC 33186).

Sequence of E. coli topoisomerase IV (P0AFI2 whole entry): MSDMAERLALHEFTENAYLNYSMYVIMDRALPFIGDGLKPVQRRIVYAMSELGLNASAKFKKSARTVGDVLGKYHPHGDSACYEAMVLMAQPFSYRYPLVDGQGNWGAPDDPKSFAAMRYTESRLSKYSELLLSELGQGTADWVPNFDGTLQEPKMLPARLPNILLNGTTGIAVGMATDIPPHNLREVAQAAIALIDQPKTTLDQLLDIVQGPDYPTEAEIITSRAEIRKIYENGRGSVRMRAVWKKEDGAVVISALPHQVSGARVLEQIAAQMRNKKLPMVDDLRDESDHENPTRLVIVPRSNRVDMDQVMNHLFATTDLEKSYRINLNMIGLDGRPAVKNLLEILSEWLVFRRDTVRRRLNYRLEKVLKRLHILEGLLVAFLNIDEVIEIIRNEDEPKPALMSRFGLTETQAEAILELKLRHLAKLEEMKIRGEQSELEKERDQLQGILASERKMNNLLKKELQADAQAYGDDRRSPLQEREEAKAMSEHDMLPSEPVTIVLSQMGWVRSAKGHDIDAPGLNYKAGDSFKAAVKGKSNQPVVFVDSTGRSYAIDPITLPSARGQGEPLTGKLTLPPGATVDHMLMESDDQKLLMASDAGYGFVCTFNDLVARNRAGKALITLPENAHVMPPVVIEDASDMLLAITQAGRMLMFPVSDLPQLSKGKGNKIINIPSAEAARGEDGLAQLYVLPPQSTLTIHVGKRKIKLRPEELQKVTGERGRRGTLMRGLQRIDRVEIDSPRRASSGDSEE
Sequence of E. coli topoisomerase IV (P20083 whole entry): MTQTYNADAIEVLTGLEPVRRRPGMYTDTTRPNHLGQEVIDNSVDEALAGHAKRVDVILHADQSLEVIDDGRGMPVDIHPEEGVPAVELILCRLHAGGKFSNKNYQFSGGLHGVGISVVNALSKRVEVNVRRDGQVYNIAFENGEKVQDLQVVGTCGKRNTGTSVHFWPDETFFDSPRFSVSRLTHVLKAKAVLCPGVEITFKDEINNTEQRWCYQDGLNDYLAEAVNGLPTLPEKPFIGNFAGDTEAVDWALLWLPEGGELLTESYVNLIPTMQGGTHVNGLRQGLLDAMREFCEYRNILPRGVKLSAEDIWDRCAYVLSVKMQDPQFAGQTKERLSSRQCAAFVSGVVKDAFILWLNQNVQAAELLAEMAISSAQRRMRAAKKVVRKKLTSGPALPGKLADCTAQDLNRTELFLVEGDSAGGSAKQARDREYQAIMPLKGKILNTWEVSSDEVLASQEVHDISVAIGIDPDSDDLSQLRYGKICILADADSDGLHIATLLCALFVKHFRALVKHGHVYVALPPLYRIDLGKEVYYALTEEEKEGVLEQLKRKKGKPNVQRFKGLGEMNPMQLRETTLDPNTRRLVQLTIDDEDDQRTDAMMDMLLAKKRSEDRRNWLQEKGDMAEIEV

In the case of `CC1(C)C2CC=C(/C=C/C(=O)c3ccc(O)cc3O)C1C2` (stereo not drawn) [Compound 3g, (E)-1-(2,4-Dihydroxyphenyl)-3-(6,6-dimethylbicyclo[3.1.1]hept-2-en-2-yl)prop-2-en-1-one], the 50% inhibitory concentration (IC50) was 60 to 120 µM in assay [1] and greater than 500 µM in assay [6]. For the same compound, the “frequency of spontaneous mutants” value in [2] is on record as “could not be selected”. Further, the “effect on membrane potential” value in [3] is “dissipated the membrane potential”. Moreover, the “time required to achieve a 3 log reduction in cells” value in assay [4] (at its MIC (1×)) is “up to 24 h”. Also, the “type of killing (bactericidal / bacteriostatic)” value in [4] is “concentration-dependent killing”. Moreover, the “effect on macromolecular synthesis (DNA, RNA, protein)” value (“effect on macromolecular synthesis” below) in assay [5] was “Several key biosynthetic processes were simultaneously inhibited”.
Take `C/C(=C\C(=O)OCCCCCCCCC(=O)O)C[C@@H]1OC[C@H](C[C@@H]2O[C@H]2[C@@H](C)[C@H](C)O)[C@@H](O)[C@H]1O` [mupirocin, reference compound]: the “type of killing (bactericidal / bacteriostatic)” value in assay [4] is “either bacteriostatic or slowly bactericidal”.
Take `O=C(O)c1cn(C2CC2)c2cc(N3CCNCC3)c(F)cc2c1=O` [ciprofloxacin]: the MIC in [7] turned out to be 0.25 µg/mL (≈ 0.754 µM).
Take `CCCCCCCCOc1cc(O)cc(O)c1C(=O)C(C)CC` (stereo not drawn) [Compound 2e, 1-(2,4-Dihydroxy-6-(octyloxy)phenyl)-2-methylbutan-1-one]: the values for the IC50 in assay [1] and in assay [6] were 30 to 60 µM and greater than 500 µM, respectively.
Regarding `CCCCCCCC1CC(=O)c2c(O)cc(O)cc2O1` (stereo not drawn) [Compound 5f, 2-Heptyl-5,7-dihydroxychroman-4-one], the IC50 is 120 to 250 µM in assay [1] and greater than 500 µM in assay [6].
Consider `CC1(C)C2CC=C(C3CC(=O)c4ccc(O)cc4O3)C1C2` (stereo not drawn) [Compound 3j, 2-(6,6-Dimethylbicyclo[3.1.1]hept-2-en-2-yl)-7-hydroxychroman-4-one], for which the “MIC range against Gram-positive bacteria tested” value in assay [8] was “largely inactive”.
Still for that read-out and setting: the entry for `CC(C)=CCCC(C)CC1CC(=O)c2c(O)cccc2O1` (stereo not drawn) [Compound 3l, 2-(2,6-Dimethylhept-5-en-1-yl)-5-hydroxychroman-4-one] is “not active”.
Consider `CC(C)=CCCC(C)CC1CC(=O)c2c(O)cc(O)cc2O1` (stereo not drawn) [Compound 5j, 2-(2,6-Dimethylhept-5-en-1-yl)-5,7-dihydroxychroman-4-one], for which the “frequency of spontaneous mutants” value in assay [2] is “could not be selected”. Moreover, in [3], the “effect on membrane potential” value is on record as “dissipated the membrane potential”. Also, the “effect on macromolecular synthesis” value in assay [5] was “Several key biosynthetic processes were simultaneously inhibited”.
Take `CC[C@H]1OC(=O)[C@H](C)[C@@H](O[C@H]2C[C@@](C)(OC)[C@@H](O)[C@H](C)O2)[C@H](C)[C@@H](O[C@@H]2O[C@H](C)C[C@H](N(C)C)[C@H]2O)[C@](C)(O)C[C@@H](C)C(=O)[C@H](C)[C@@H](O)[C@]1(C)O` [erythromycin]: the MIC in assay [7] was found to be 0.78 µg/mL (≈ 1.06 µM).
As for `CCCCCCCCOc1ccccc1C1CC(=O)c2ccc(O)cc2O1` (stereo not drawn) [Compound 8k, 7-Hydroxy-2-(2-(octyloxy)phenyl)chroman-4-one], the IC50 in assay [1] was greater than 1000 µM; in assay [6], greater than 500 µM.
Regarding `CCCCCCOc1ccccc1/C=C/C(=O)c1ccc(O)cc1O` [Compound 8b, (E)-1-(2,4-Dihydroxyphenyl)-3-(2-(hexyloxy)phenyl)prop-2-en-1-one], the IC50 in [1] was 60 to 120 µM; in assay [6] it was greater than 500 µM.
On to `CC[C@H](C)C(=O)c1c(O)cc(O)cc1OC/C=C(\C)CCC=C(C)C` [Compound 2a, (S,E)-1-(2-((3,7-Dimethylocta-2,6-dien-1-yl)oxy)-4,6-dihydroxyphenyl)-2-methylbutan-1-one], for which the IC50 in assay [1] is 30 to 60 µM; in [9], 75 µM; in [6], greater than 500 µM. Besides, the “MIC against a panel of MDR S. aureus strains” value in [10] is 0.5 to 1 µg/mL. For the same compound, the “previously reported anti S. aureus activity (MIC)” value in [10] is 0.5 to 1 µg/mL. The MIC in [11] amounted to 200 µg/mL (≈ 577 µM). For the same compound, in [3], the “effect on membrane potential” value was “dissipated the membrane potential”. Moreover, the “effect on macromolecular synthesis” value in assay [5] was “Several key biosynthetic processes were simultaneously inhibited”. In addition, the “MIC against Clostridium difficile” value in [12] was 1 to 2 µg/mL.
On to `CCCCCCOc1ccccc1C1CC(=O)c2ccc(O)cc2O1` (stereo not drawn) [Compound 8j, 2-(2-(Hexyloxy)phenyl)-7-hydroxychroman-4-one], for which the IC50 in [1] is greater than 1000 µM; in assay [6] it was greater than 500 µM.
Regarding `CN[C@H](CC(C)C)C(=O)N[C@H]1C(=O)N[C@@H](CC(N)=O)C(=O)N[C@H]2C(=O)N[C@H]3C(=O)N[C@H](C(=O)N[C@H](C(=O)O)c4cc(O)cc(O)c4-c4cc3ccc4O)[C@H](O)c3ccc(c(Cl)c3)Oc3cc2cc(c3O[C@@H]2O[C@H](CO)[C@@H](O)[C@H](O)[C@H]2O[C@H]2C[C@](C)(N)[C@H](O)[C@H](C)O2)Oc2ccc(cc2Cl)[C@H]1O` [vancomycin, reference compound], the “effect on membrane potential” value in assay [3] is “failed to affect the membrane potential”. Further, the “type of killing (bactericidal / bacteriostatic)” value in assay [4] is listed as “either bacteriostatic or slowly bactericidal”.
On to `O=C(/C=C/c1ccc(N2CCCCC2)cc1)c1ccc(O)cc1O` [Compound 8d, (E)-1-(2,4-Dihydroxyphenyl)-3-(4-(piperidin-1-yl)phenyl)prop-2-en-1-one], for which the IC50 in assay [1] was 500 to 1000 µM; in assay [6], greater than 500 µM. Also, in assay [3], the “effect on membrane potential” value was “dissipated the membrane potential”. Moreover, the “type of killing (bactericidal / bacteriostatic)” value in [4] is given as “entirely bacteriostatic”. In [7], the MIC came to 6.25 µg/mL (≈ 19.3 µM). In addition, the “effect on macromolecular synthesis” value in [5] is recorded as “Several key biosynthetic processes were simultaneously inhibited”.
Regarding `C=CCOc1ccccc1/C=C/C(=O)c1ccc(O)cc1O` [Compound 8a, (E)-3-(2-(Allyloxy)phenyl)-1-(2,4-dihydroxyphenyl)prop-2-en-1-one], the 50% inhibitory concentration (IC50) in assay [1] was 250 to 500 µM; in assay [6], greater than 500 µM. The “frequency of spontaneous mutants” value in assay [2] was “could not be selected”. Moreover, the “type of killing (bactericidal / bacteriostatic)” value in assay [4] is on record as “rapidly bactericidal”. Besides, in [5], the “effect on macromolecular synthesis” value is listed as “Several key biosynthetic processes were simultaneously inhibited”.
`CCC(C)C(=O)c1c(O)cc(O)cc1OC/C=C(\C)CCC=C(C)C` (stereo not drawn) [Compound 2b, (E)-1-(2-((3,7-Dimethylocta-2,6-dien-1-yl)oxy)-4,6-dihydroxyphenyl)-2-methylbutan-1-one]: the MIC in assay [13] stood at 1.56 µg/mL (≈ 4.5 µM).

The values are drawn from publication PMC4207537 (Journal of Medicinal Chemistry, 2014).
